Laboratory results reported in ChEMBL document CHEMBL3351652, “First photoswitchable neurotransmitter transporter inhibitor: light-induced control of γ-aminobutyric acid transporter 1 (GAT1) activity in mouse brain” (J Med Chem, 2014).
Calls of active or inactive are those of the source. The calls are words filed in the database; no cut-off is given here.

Tests used:
[1] = Half life of thermal relaxation of the compound in DMSO-d6/phosphate-buffer at pH 7.4 in dark at 50 uM by UV/vis-spectroscopy; assay type: physicochemical; conditions: pH 7.4, 50 µM
How it was run: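 Photoisomer relaxation to (E) monitored in the dark by UV/vis spectroscopy at 50 μM in DMSO-d6/phosphate buffer (pH 7.4) 1:200 (v/v), 25 °C; half-life derived from this thermal back-isomerization.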

[2] = target: T1, Sodium- and chloride-dependent GABA transporter 1 (Mus musculus, UniProt P31648); assay: Inhibition of mouse GAT1 stably expressed in HEK293 assessed as inhibition of [3H]GABA uptake treated with compound irradiated at 375 nm for 30 mins measured after 25 mins by liquid scintillation counting; assay type: cell-based
GABA transporter 2 = target: T2, GABA transporter 2 (Mus musculus, UniProt P31651); assay: Inhibition of mouse GAT2 stably expressed in HEK293 assessed as inhibition of [3H]GABA uptake after 25 mins by liquid scintillation counting; assay type: cell-based
T2 sequence (P31651 whole entry): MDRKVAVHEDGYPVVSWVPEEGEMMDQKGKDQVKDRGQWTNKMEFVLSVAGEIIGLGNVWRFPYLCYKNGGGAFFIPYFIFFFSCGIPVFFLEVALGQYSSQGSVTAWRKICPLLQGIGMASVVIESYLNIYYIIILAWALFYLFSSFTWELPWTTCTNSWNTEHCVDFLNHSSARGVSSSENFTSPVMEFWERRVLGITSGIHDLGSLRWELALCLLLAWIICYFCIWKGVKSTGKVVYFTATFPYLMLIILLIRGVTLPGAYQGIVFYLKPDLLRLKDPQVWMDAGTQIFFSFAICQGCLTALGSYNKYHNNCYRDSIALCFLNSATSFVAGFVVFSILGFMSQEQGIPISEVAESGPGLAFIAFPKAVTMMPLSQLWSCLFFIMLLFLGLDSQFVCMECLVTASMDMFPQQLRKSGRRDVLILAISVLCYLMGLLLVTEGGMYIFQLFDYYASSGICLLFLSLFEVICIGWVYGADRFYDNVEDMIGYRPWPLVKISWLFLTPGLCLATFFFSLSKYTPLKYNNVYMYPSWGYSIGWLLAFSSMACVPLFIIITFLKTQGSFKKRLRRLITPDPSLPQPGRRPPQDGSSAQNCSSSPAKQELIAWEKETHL
How it was run: (§1)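 HEK cells stably expressing the individual murine GABA transporter subtype; standardized [3H]GABA uptake assay adapted for photoswitchable ligands, run with the pure (E)-isomers; inhibition expressed as pIC50 ± SEM.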

GABA transporter 4 = target: T3, GABA transporter 4 (Mus musculus, UniProt P31650); assay: Inhibition of mouse GAT4 stably expressed in HEK293 assessed as inhibition of [3H]GABA uptake after 25 mins by liquid scintillation counting; assay type: cell-based; how it was run: as §1
T3 sequence (P31650 whole entry): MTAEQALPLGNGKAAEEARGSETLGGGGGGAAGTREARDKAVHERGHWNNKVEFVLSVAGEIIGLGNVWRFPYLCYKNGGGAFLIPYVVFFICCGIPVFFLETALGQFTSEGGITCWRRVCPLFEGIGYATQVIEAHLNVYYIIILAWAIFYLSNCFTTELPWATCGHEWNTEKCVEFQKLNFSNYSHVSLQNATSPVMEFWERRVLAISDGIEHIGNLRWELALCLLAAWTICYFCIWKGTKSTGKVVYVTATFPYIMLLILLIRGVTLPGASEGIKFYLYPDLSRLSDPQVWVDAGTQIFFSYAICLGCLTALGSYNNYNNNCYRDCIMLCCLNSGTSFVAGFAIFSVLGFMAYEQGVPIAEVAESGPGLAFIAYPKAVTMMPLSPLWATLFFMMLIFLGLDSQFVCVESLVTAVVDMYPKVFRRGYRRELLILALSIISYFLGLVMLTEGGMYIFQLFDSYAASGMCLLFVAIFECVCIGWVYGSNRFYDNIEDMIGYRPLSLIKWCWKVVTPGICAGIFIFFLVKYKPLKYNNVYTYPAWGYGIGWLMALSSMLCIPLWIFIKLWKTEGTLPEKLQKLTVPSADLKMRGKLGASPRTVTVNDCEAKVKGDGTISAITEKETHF

[3] = target: T1, Sodium- and chloride-dependent GABA transporter 1; assay: Inhibition of mouse GAT1 stably expressed in HEK293 assessed as inhibition of [3H]GABA uptake after 25 mins by liquid scintillation counting; assay type: cell-based; how it was run: as §1
GABA transporter 3 = target: T4, GABA transporter 3 (Mus musculus, UniProt P31649); assay: Inhibition of mouse GAT3 stably expressed in HEK293 assessed as inhibition of [3H]GABA uptake after 25 mins by liquid scintillation counting; assay type: cell-based; how it was run: as §1
T4 sequence (P31649 whole entry): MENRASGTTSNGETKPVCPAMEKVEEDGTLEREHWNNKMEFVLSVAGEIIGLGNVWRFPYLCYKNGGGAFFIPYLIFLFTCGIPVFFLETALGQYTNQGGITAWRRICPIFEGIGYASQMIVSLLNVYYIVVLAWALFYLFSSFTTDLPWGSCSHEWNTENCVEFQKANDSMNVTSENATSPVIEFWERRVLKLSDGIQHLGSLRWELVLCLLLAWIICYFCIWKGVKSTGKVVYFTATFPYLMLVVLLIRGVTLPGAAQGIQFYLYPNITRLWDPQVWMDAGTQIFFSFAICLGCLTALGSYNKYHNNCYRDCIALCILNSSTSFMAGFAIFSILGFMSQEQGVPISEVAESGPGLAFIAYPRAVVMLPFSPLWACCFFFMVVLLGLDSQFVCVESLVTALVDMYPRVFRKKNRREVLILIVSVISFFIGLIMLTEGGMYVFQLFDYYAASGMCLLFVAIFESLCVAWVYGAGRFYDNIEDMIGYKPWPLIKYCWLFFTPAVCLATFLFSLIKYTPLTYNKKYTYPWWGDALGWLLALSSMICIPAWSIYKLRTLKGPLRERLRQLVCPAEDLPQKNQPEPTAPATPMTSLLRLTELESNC

[4] = target: T1, Sodium- and chloride-dependent GABA transporter 1; assay: Inhibition of mouse GAT1 stably expressed in HEK293 assessed as inhibition of [3H]GABA uptake treated with compound irradiated at 350 nm for 30 mins measured after 25 mins by liquid scintillation counting; assay type: cell-based
[5] = target: Sodium- and chloride-dependent GABA transporter 1 (Mus musculus) (UniProt P31648); assay: Selectivity ratio of IC50 for mouse GAT1 stably expressed in HEK293 assessed as inhibition of [3H]GABA uptake after 25 mins to IC50 for mouse GAT1 stably expressed in HEK293 assessed as inhibition of [3H]GABA uptake treated with compound irradiated at 375 nm for 30 mins measured after 25 mins
[6] = Half life of thermal relaxation of the compound in D2O in dark at 10 mM by 1H NMR analysis; assay type: physicochemical; conditions: 10000 µM
How it was run: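 Thermal relaxation of the photoisomer back to the (E)-form followed in the dark by 1H NMR in D2O, 10 mM, at 37 °C.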

[7] = target: Sodium- and chloride-dependent GABA transporter 1 (Mus musculus) (UniProt P31648); assay: Inhibition of GAT1 in C57BL/6N mouse dentate gyrus granule cells assessed as induction of tonic GABAA receptor-mediated current at -70 mV holding potential compound treated at 20 uM followed by neuronal tissue UV-irradiation by patch-clamp analysis
[8] = target: Sodium- and chloride-dependent GABA transporter 1 (Mus musculus) (UniProt P31648); assay: Inhibition of GAT1 in C57BL/6N mouse dentate gyrus granule cells assessed as induction of tonic GABAA receptor-mediated current at -70 mV holding potential non-UV irradiated compound treated at 20 uM by patch-clamp analysis
[9] = target: Sodium- and chloride-dependent GABA transporter 1 (Mus musculus) (UniProt P31648); assay: Inhibition of GAT1 in C57BL/6N mouse dentate gyrus granule cells assessed as induction of tonic GABAA receptor-mediated current at -70 mV holding potential UV irradiated compound treated at 20 uM by patch-clamp analysis

t1/2 [6] | Structure (SMILES) | IC50 [2] | IC50 (GABA transporter 2) | IC50 (GABA transporter 4) | IC50 [3] | IC50 (GABA transporter 3) | IC50 [4] | other results
 | O=C(O)[C@@H]1CCCN(CCOCCc2cccc(/N=N\c3cccc4ccccc34)c2)C1 | 1.66 µM |  |  |  |  |  | t1/2 [1]: 19.3 h
 | O=C(O)C1CCCN(CCOCCc2cccc(/N=N/c3ccccc3)c2)C1 (stereo not given) |  | 339 µM | 209 µM | 3.16 µM | 148 µM | 4.17 µM | 
 | O=C(O)[C@@H]1CCCN(CCOCCc2ccc(/N=N/c3cccc4ccccc34)cc2)C1 | 0.794 µM | 20.4 µM | 22.9 µM | 0.269 µM | 19.5 µM |  | Ratio IC50 [5]: 3
57.6 h | O=C(O)C1CCCN(CCOCCc2ccc(/N=N\c3ccccc3)cc2)C1 (stereo not given) |  |  |  |  |  | 4.57 µM | 
 | O=C(O)[C@@H]1CCCN(CCOCCc2ccc(/N=N\c3cccc4ccccc34)cc2)C1 | 0.794 µM |  |  |  |  |  | t1/2 [1]: 13.6 h
 | O=C(O)[C@@H]1CCCN(CCOCCc2cccc(/N=N/c3cccc4ccccc34)c2)C1 | 1.66 µM | 64.6 µM | 30.9 µM | 0.407 µM | 25.1 µM |  | Ratio IC50 [5]: 4; inhibition [7]: inactive; inhibition [8]: Active; inhibition [9]: inactive
 | O=C(O)C1CCCN(CCOCCc2ccccc2/N=N/c2ccccc2)C1 (stereo not given) |  | 234 µM | 562 µM | 10.7 µM | 145 µM | 5.5 µM | 
140 h | O=C(O)C1CCCN(CCOCCc2cccc(/N=N\c3ccccc3)c2)C1 (stereo not given) |  |  |  |  |  | 4.17 µM | 
 | O=C(O)C1CCCN(CCOCCc2ccc(/N=N/c3ccccc3)cc2)C1 (stereo not given) |  | > 1000 µM | > 1000 µM | 1.91 µM | > 1000 µM | 4.57 µM | 

Structure (SMILES) | t1/2 [6] | IC50 [2] | IC50 (GABA transporter 2) | IC50 (GABA transporter 4) | IC50 [3] | IC50 (GABA transporter 3) | IC50 [4] | other results
O=C(O)C1CCCN(CCOCCc2ccccc2/N=N\c2ccccc2)C1 (stereo not given) | 115 h |  |  |  |  |  | 5.5 µM | 
